Assay results taken from ChEMBL document CHEMBL4689842, “EUbOPEN Chemogenomics Library wave 1” (2021).
“And” between values parts separate entries of the source, which are not always exact repeats. Identical values can stand only once.

Tested on: HEK-293T
Assay: Multiplex assay against HEK293T;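 for Population Tubulin-Different-Phenotype (%): share of the cells with healthy nuclei that show this phenotype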
Format: toxicity, cell-based
Details: human
Method in brief: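 Four dyes were applied at seeding to live cells: Hoechst33342, BioTracker Green Microtubule Cytoskeleton Dye, MitoTracker Red and Annexin V Alexa Fluor 680. Imaging after compound addition used a CQ1 microscope at 37°C and 5% CO2. CellPathfinder machine-learning gating then sorted cells into Hoechst high-intensity objects or normal cells, normal cells into healthy, pyknosed or fragmented nuclei, and pyknosed cells into mitotic or apoptotic, with tubulin, mitochondrial-mass and membrane-permeability phenotypes given as per cents of healthy-nucleus cells.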

[1] = 12 h, 1 µM, compound concentration 1 uM, replicate 1
[2] = 12 h, 1 µM, compound concentration 1 uM, replicate 2
[3] = 12 h, 10 µM, compound concentration 10 uM, replicate 1
[4] = 12 h, 10 µM, compound concentration 10 uM, replicate 2
[5] = 24 h, 1 µM, compound concentration 1 uM, replicate 1
[6] = 24 h, 1 µM, compound concentration 1 uM, replicate 2
[7] = 24 h, 10 µM, compound concentration 10 uM, replicate 1
[8] = 24 h, 10 µM, compound concentration 10 uM, replicate 2
[9] = 48 h, 1 µM, compound concentration 1 uM, replicate 1
[10] = 48 h, 1 µM, compound concentration 1 uM, replicate 2
[11] = 48 h, 10 µM, compound concentration 10 uM, replicate 1
[12] = 48 h, 10 µM, compound concentration 10 uM, replicate 2

## O=C(Nc1ccc(-n2nc(-c3cccnc3)cc2C(F)(F)F)cn1)c1ccc(-c2ccccc2)c(F)c1 [BI 2049]
[1]
  Population Apoptotic (%): 46%
  Population Fragmented Nuclei (%): 22%
  Population Healthy Nuclei (%): 24%
  Population Hoechst High Intensity Objects (%): 21%
  Population Membrane Permeable-Phenotype (%): 0%
  Population Mitochondria Different-Phenotype (%): 60%
  Population Mitotic Cells (%): 53%
  Population Normal (%): 78%
  Population Pyknosed Nuclei (%): 53%
  Population Tubulin-Different-Phenotype (%): 10%
  Total Cell Count: 147
[2]
  Population Apoptotic (%): 3%
  Population Fragmented Nuclei (%): 11%
  Population Healthy Nuclei (%): 37%
  Population Hoechst High Intensity Objects (%): 2%
  Population Membrane Permeable-Phenotype (%): 3%
  Population Mitochondria Different-Phenotype (%): 8%
  Population Mitotic Cells (%): 96%
  Population Normal (%): 97%
  Population Pyknosed Nuclei (%): 51%
  Population Tubulin-Different-Phenotype (%): 1%
  Total Cell Count: 166
[3]
  Population Apoptotic (%): 63%
  Population Fragmented Nuclei (%): 12%
  Population Healthy Nuclei (%): 23%
  Population Hoechst High Intensity Objects (%): 11%
  Population Membrane Permeable-Phenotype (%): 3%
  Population Mitochondria Different-Phenotype (%): 90%
  Population Mitotic Cells (%): 36%
  Population Normal (%): 88%
  Population Pyknosed Nuclei (%): 64%
  Population Tubulin-Different-Phenotype (%): 65%
  Total Cell Count: 254
[4]
  Population Apoptotic (%): 12%
  Population Fragmented Nuclei (%): 5%
  Population Healthy Nuclei (%): 47%
  Population Hoechst High Intensity Objects (%): 3%
  Population Membrane Permeable-Phenotype (%): 9%
  Population Mitochondria Different-Phenotype (%): 15%
  Population Mitotic Cells (%): 88%
  Population Normal (%): 96%
  Population Pyknosed Nuclei (%): 47%
  Population Tubulin-Different-Phenotype (%): 13%
  Total Cell Count: 276
[5]
  Population Apoptotic (%): 65%
  Population Fragmented Nuclei (%): 25%
  Population Healthy Nuclei (%): 30%
  Population Hoechst High Intensity Objects (%): 26%
  Population Membrane Permeable-Phenotype (%): 6%
  Population Mitochondria Different-Phenotype (%): 59%
  Population Mitotic Cells (%): 34%
  Population Normal (%): 73%
  Population Pyknosed Nuclei (%): 43%
  Population Tubulin-Different-Phenotype (%): 31%
  Total Cell Count: 143
[6]
  Population Apoptotic (%): 12%
  Population Fragmented Nuclei (%): 7%
  Population Healthy Nuclei (%): 73%
  Population Hoechst High Intensity Objects (%): 4%
  Population Membrane Permeable-Phenotype (%): 3%
  Population Mitochondria Different-Phenotype (%): 6%
  Population Mitotic Cells (%): 87%
  Population Normal (%): 95%
  Population Pyknosed Nuclei (%): 19%
  Population Tubulin-Different-Phenotype (%): 4%
  Total Cell Count: 212
[7]
  Population Apoptotic (%): 60%
  Population Fragmented Nuclei (%): 12%
  Population Healthy Nuclei (%): 27%
  Population Hoechst High Intensity Objects (%): 13%
  Population Membrane Permeable-Phenotype (%): 3%
  Population Mitochondria Different-Phenotype (%): 82%
  Population Mitotic Cells (%): 39%
  Population Normal (%): 86%
  Population Pyknosed Nuclei (%): 60%
  Population Tubulin-Different-Phenotype (%): 53%
  Total Cell Count: 266
[8]
  Population Apoptotic (%): 5%
  Population Fragmented Nuclei (%): 6%
  Population Healthy Nuclei (%): 64%
  Population Hoechst High Intensity Objects (%): 2%
  Population Membrane Permeable-Phenotype (%): 6%
  Population Mitochondria Different-Phenotype (%): 14%
  Population Mitotic Cells (%): 94%
  Population Normal (%): 97%
  Population Pyknosed Nuclei (%): 29%
  Population Tubulin-Different-Phenotype (%): 23%
  Total Cell Count: 339
[9]
  Population Apoptotic (%): 54%
  Population Fragmented Nuclei (%): 27%
  Population Healthy Nuclei (%): 35%
  Population Hoechst High Intensity Objects (%): 18%
  Population Membrane Permeable-Phenotype (%): 2%
  Population Mitochondria Different-Phenotype (%): 20%
  Population Mitotic Cells (%): 46%
  Population Normal (%): 81%
  Population Pyknosed Nuclei (%): 37%
  Population Tubulin-Different-Phenotype (%): 14%
  Total Cell Count: 166
[10]
  Population Apoptotic (%): 11%
  Population Fragmented Nuclei (%): 7%
  Population Healthy Nuclei (%): 83%
  Population Hoechst High Intensity Objects (%): 2%
  Population Mitochondria Different-Phenotype (%): 3%
  Population Mitotic Cells (%): 88%
  Population Normal (%): 97%
  Population Pyknosed Nuclei (%): 8%
  Population Tubulin-Different-Phenotype (%): 6%
  Total Cell Count: 420
[11]
  Population Apoptotic (%): 55%
  Population Fragmented Nuclei (%): 14%
  Population Healthy Nuclei (%): 28%
  Population Hoechst High Intensity Objects (%): 18%
  Population Membrane Permeable-Phenotype (%): 1%
  Population Mitochondria Different-Phenotype (%): 52%
  Population Mitotic Cells (%): 44%
  Population Normal (%): 81%
  Population Pyknosed Nuclei (%): 56%
  Population Tubulin-Different-Phenotype (%): 40%
  Total Cell Count: 298
[12]
  Population Apoptotic (%): 7%
  Population Fragmented Nuclei (%): 6%
  Population Healthy Nuclei (%): 82%
  Population Hoechst High Intensity Objects (%): 2%
  Population Membrane Permeable-Phenotype (%): 5%
  Population Mitochondria Different-Phenotype (%): 4%
  Population Mitotic Cells (%): 92%
  Population Normal (%): 97%
  Population Pyknosed Nuclei (%): 10%
  Population Tubulin-Different-Phenotype (%): 21%
  Total Cell Count: 633

## COCC(=O)NC/C=C/c1ccc2ncnc(Nc3ccc(Oc4ccc(C)nc4)c(C)c3)c2c1 [CP-724714]
[1]
  Population Apoptotic (%): 22% and 23%
  Population Fragmented Nuclei (%): 14% and 11%
  Population Healthy Nuclei (%): 39% and 69%
  Population Hoechst High Intensity Objects (%): 16% and 10%
  Population Mitotic Cells (%): 77% and 76%
  Population Normal (%): 83% and 89%
  Population Pyknosed Nuclei (%): 46% and 18%
  Total Cell Count: 617 and 674
[2]
  Population Apoptotic (%): 16% and 8%
  Population Healthy Nuclei (%): 70% and 89%
  Population Hoechst High Intensity Objects (%): 3% and 2%
  Population Mitotic Cells (%): 83% and 91%
  Population Normal (%): 96% and 97%
  Total Cell Count: 843 and 1632
[3]
  Population Apoptotic (%): 66%
  Population Fragmented Nuclei (%): 19%
  Population Healthy Nuclei (%): 18%
  Population Hoechst High Intensity Objects (%): 19%
  Population Membrane Permeable-Phenotype (%): 2%
  Population Mitochondria Different-Phenotype (%): 100%
  Population Mitotic Cells (%): 33%
  Population Normal (%): 80%
  Population Pyknosed Nuclei (%): 62%
  Population Tubulin-Different-Phenotype (%): 100%
  Total Cell Count: 329
[4]
  Population Apoptotic (%): 48%
  Population Fragmented Nuclei (%): 12%
  Population Healthy Nuclei (%): 12%
  Population Hoechst High Intensity Objects (%): 6%
  Population Membrane Permeable-Phenotype (%): 11%
  Population Mitochondria Different-Phenotype (%): 96%
  Population Mitotic Cells (%): 51%
  Population Normal (%): 93%
  Population Pyknosed Nuclei (%): 75%
  Population Tubulin-Different-Phenotype (%): 92%
  Total Cell Count: 230
[5]
  Population Apoptotic (%): 31% and 18%
  Population Fragmented Nuclei (%): 13% and 9%
  Population Healthy Nuclei (%): 54% and 81%
  Population Hoechst High Intensity Objects (%): 12% and 6%
  Population Membrane Permeable-Phenotype (%): 19%
  Population Mitotic Cells (%): 68% and 81%
  Population Normal (%): 87% and 93%
  Total Cell Count: 614 and 832
[6]
  Population Apoptotic (%): 14% and 5%
  Population Healthy Nuclei (%): 65% and 76%
  Population Hoechst High Intensity Objects (%): 4% and 2%
  Population Membrane Permeable-Phenotype (%): 10% and 9%
  Population Mitotic Cells (%): 85% and 94%
  Population Normal (%): 95% and 97%
  Total Cell Count: 1006 and 2815
[7]
  Population Apoptotic (%): 71%
  Population Fragmented Nuclei (%): 23%
  Population Healthy Nuclei (%): 17%
  Population Hoechst High Intensity Objects (%): 19%
  Population Membrane Permeable-Phenotype (%): 0%
  Population Mitochondria Different-Phenotype (%): 97%
  Population Mitotic Cells (%): 28%
  Population Normal (%): 80%
  Population Pyknosed Nuclei (%): 58%
  Total Cell Count: 336
[8]
  Population Apoptotic (%): 70%
  Population Fragmented Nuclei (%): 7%
  Population Healthy Nuclei (%): 28%
  Population Hoechst High Intensity Objects (%): 6%
  Population Membrane Permeable-Phenotype (%): 6%
  Population Mitochondria Different-Phenotype (%): 98%
  Population Mitotic Cells (%): 29%
  Population Normal (%): 93%
  Population Pyknosed Nuclei (%): 63%
  Population Tubulin-Different-Phenotype (%): 95%
  Total Cell Count: 245
[11]
  Population Apoptotic (%): 62%
  Population Fragmented Nuclei (%): 26%
  Population Healthy Nuclei (%): 10%
  Population Hoechst High Intensity Objects (%): 22%
  Population Membrane Permeable-Phenotype (%): 7%
  Population Mitochondria Different-Phenotype (%): 82%
  Population Mitotic Cells (%): 37%
  Population Normal (%): 77%
  Population Pyknosed Nuclei (%): 62%
  Population Tubulin-Different-Phenotype (%): 92%
  Total Cell Count: 347
[12]
  Population Apoptotic (%): 66%
  Population Fragmented Nuclei (%): 8%
  Population Healthy Nuclei (%): 51%
  Population Hoechst High Intensity Objects (%): 5%
  Population Mitochondria Different-Phenotype (%): 90%
  Population Mitotic Cells (%): 33%
  Population Normal (%): 94%
  Population Pyknosed Nuclei (%): 39%
  Population Tubulin-Different-Phenotype (%): 96%
  Total Cell Count: 291
